Converted amounts (≈) assume the structure as drawn. Bounds are passed on as bounds.

Holding throughout (type): functional
The subject of one assay is Talaromyces marneffei. Description: Antifungal activity against Penicillium marneffei after 16 to 18 hrs by serial dilution method. To be noted: for MIC: Talaromyces marneffei. The method, boiled down: (§1)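 The test compound was dissolved in DMF and serially diluted. A standard drop of the prepared microbial culture was added to each dilution, and tubes were incubated at 37 °C for 16–18 h. MIC was taken as the highest dilution that stayed clear with no visible turbidity.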

For the next assay, the system named is Staphylococcus aureus. Description: Antibacterial activity against Staphylococcus aureus after 16 to 18 hrs by serial dilution method. The conditions noted are these: for MIC: Staphylococcus aureus. The method, boiled down:
as §1

For the next assay, the system named is Pseudomonas aeruginosa. Description: Antibacterial activity against Pseudomonas aeruginosa after 16 to 18 hrs by serial dilution method. To be noted: for MIC: Pseudomonas aeruginosa. The method, boiled down: as §1
The subject of a further assay is Aspergillus flavus. Description: Antifungal activity against Aspergillus flavus after 16 to 18 hrs by serial dilution method. The conditions noted are these: for MIC: Aspergillus flavus. The method, boiled down:
as §1

The subject of a further assay is Klebsiella pneumoniae. Description: Antibacterial activity against Klebsiella pneumoniae after 16 to 18 hrs by serial dilution method. To be noted: for MIC: Klebsiella pneumoniae.
Assay [1] concerns Trichophyton mentagrophytes. Description: Antifungal activity against Trichophyton mentagrophytes after 16 to 18 hrs by serial dilution method. To be noted: for MIC: Trichophyton mentagrophytes.
The next assay deals with Escherichia coli. Description: Antibacterial activity against Escherichia coli after 16 to 18 hrs by serial dilution method. The conditions noted are these: for MIC: Escherichia coli. The method, boiled down:
as §1

A further assay deals with Aspergillus fumigatus. Description: Antifungal activity against Aspergillus fumigatus after 16 to 18 hrs by serial dilution method. To be noted: for MIC: Aspergillus fumigatus.

On to `Cc1ccccc1OCc1ccccc1-c1nn(CNc2cccc(C(F)(F)F)c2)c(=S)o1`, for which the “inhibition zone (IZ)” value (with Talaromyces marneffei; with Staphylococcus aureus; in the assay with Pseudomonas aeruginosa; with Aspergillus flavus; in the assay on Klebsiella pneumoniae; in assay [1]) was 16 mm in each case. Further, the “inhibition zone (IZ)” value in the assay with Escherichia coli and with Aspergillus fumigatus was 16 mm in each case. Moreover, the minimum inhibitory concentration (MIC) (in the assay on Talaromyces marneffei; in the assay with Staphylococcus aureus; in the assay on Pseudomonas aeruginosa; against Aspergillus flavus; in the assay with Klebsiella pneumoniae; in assay [1]) was 6.25 µg/mL (≈ 13.3 µM) each time. The minimal inhibitory concentration (MIC) in the assay on Escherichia coli and in the assay on Aspergillus fumigatus was 6.25 µg/mL (≈ 13.3 µM) in each case.
With `Cc1ccc(OCc2ccccc2-c2nn(CNc3cccc(C(F)(F)F)c3)c(=S)o2)cc1`, the “inhibition zone (IZ)” value (in the assay with Talaromyces marneffei; in the assay with Staphylococcus aureus; with Pseudomonas aeruginosa; in the assay with Aspergillus flavus; with Klebsiella pneumoniae; in assay [1]) was 16 mm each time. Also, the “inhibition zone (IZ)” value in the assay on Escherichia coli and with Aspergillus fumigatus was 16 mm in each case. Moreover, the minimum inhibitory concentration (MIC) (against Talaromyces marneffei; against Staphylococcus aureus; in the assay on Pseudomonas aeruginosa; in the assay on Aspergillus flavus; against Klebsiella pneumoniae; in assay [1]) was 6.25 µg/mL (≈ 13.3 µM) in each case. In addition, the minimum inhibitory concentration (MIC) with Escherichia coli and against Aspergillus fumigatus was 6.25 µg/mL (≈ 13.3 µM) in each case.
Consider `Cc1ccc(OCc2ccccc2-c2nnc(-c3ccccc3F)o2)cc1`, for which the “inhibition zone (IZ)” value (in the assay on Talaromyces marneffei; with Staphylococcus aureus; in the assay on Pseudomonas aeruginosa; with Aspergillus flavus; in the assay on Klebsiella pneumoniae; in assay [1]) was 16 mm throughout. Moreover, the “inhibition zone (IZ)” value in the assay with Escherichia coli and in the assay on Aspergillus fumigatus was 16 mm throughout. The minimal inhibitory concentration (MIC) (in the assay on Talaromyces marneffei; in the assay on Staphylococcus aureus; against Pseudomonas aeruginosa; in the assay on Aspergillus flavus; against Klebsiella pneumoniae; in assay [1]) was 6.25 µg/mL (≈ 17.3 µM) in each case. Further, the MIC against Escherichia coli and against Aspergillus fumigatus was 6.25 µg/mL (≈ 17.3 µM) throughout.
With `Cc1cc(C)cc(-c2nnc(-c3ccccc3COc3ccccc3C)o2)c1`, the “inhibition zone (IZ)” value (with Talaromyces marneffei; with Staphylococcus aureus; with Pseudomonas aeruginosa; with Aspergillus flavus; in the assay on Klebsiella pneumoniae; in assay [1]) was 11 mm throughout. The figures for the “inhibition zone (IZ)” value in the assay on Escherichia coli and with Aspergillus fumigatus were 11 mm and 16 mm, respectively. Also, the MIC (against Talaromyces marneffei; with Staphylococcus aureus; in the assay on Pseudomonas aeruginosa; against Aspergillus flavus; in the assay with Klebsiella pneumoniae; in assay [1]) was 12.5 µg/mL (≈ 33.7 µM) each time. Also, the results for the minimum inhibitory concentration (MIC) against Escherichia coli and against Aspergillus fumigatus were 12.5 µg/mL (≈ 33.7 µM) and 6.25 µg/mL (≈ 16.9 µM), respectively.
As to `COc1cc(-c2nnc(-c3ccccc3COc3cccc(C)c3)o2)cc(OC)c1OC`, the “inhibition zone (IZ)” value with Talaromyces marneffei is 16 mm; in the assay on Staphylococcus aureus, 16 mm; with Pseudomonas aeruginosa, 16 mm; in the assay with Aspergillus flavus, 11 mm; with Klebsiella pneumoniae, 16 mm; in assay [1], 11 mm. Besides, the “inhibition zone (IZ)” value in the assay on Escherichia coli and in the assay on Aspergillus fumigatus was 16 mm in each case. The MIC against Talaromyces marneffei turned out to be 6.25 µg/mL (≈ 14.5 µM); in the assay with Staphylococcus aureus, 6.25 µg/mL (≈ 14.5 µM); against Pseudomonas aeruginosa, 6.25 µg/mL (≈ 14.5 µM); against Aspergillus flavus it was 12.5 µg/mL (≈ 28.9 µM); with Klebsiella pneumoniae, 6.25 µg/mL (≈ 14.5 µM); in assay [1] it was 12.5 µg/mL (≈ 28.9 µM). Moreover, the MIC against Escherichia coli and against Aspergillus fumigatus was 6.25 µg/mL (≈ 14.5 µM) throughout.
`Cc1ccc(OCc2ccccc2-c2nnc(-c3cccc(Br)c3)o2)cc1`: the “inhibition zone (IZ)” value (in the assay on Talaromyces marneffei; in the assay on Staphylococcus aureus; with Pseudomonas aeruginosa; with Aspergillus flavus; in the assay with Klebsiella pneumoniae; in assay [1]) was under 10 mm in each case. The “inhibition zone (IZ)” value in the assay with Escherichia coli and in the assay with Aspergillus fumigatus was under 10 mm each time. For the same compound, the minimal inhibitory concentration (MIC) (with Talaromyces marneffei; in the assay with Staphylococcus aureus; in the assay on Pseudomonas aeruginosa; in the assay with Aspergillus flavus; against Klebsiella pneumoniae; in assay [1]) was 25 µg/mL (≈ 59.3 µM) throughout. In addition, the MIC against Escherichia coli and in the assay with Aspergillus fumigatus was 25 µg/mL (≈ 59.3 µM) in each case.
`CCSc1nnc(-c2ccccc2COc2ccc(C)cc2)o1`: the “inhibition zone (IZ)” value (with Talaromyces marneffei; with Staphylococcus aureus; in the assay on Pseudomonas aeruginosa; in the assay with Aspergillus flavus; in the assay on Klebsiella pneumoniae; in assay [1]) was under 10 mm throughout. In addition, the “inhibition zone (IZ)” value in the assay with Escherichia coli and in the assay with Aspergillus fumigatus was under 10 mm each time. The MIC (against Talaromyces marneffei; in the assay with Staphylococcus aureus; against Pseudomonas aeruginosa; against Aspergillus flavus; in the assay with Klebsiella pneumoniae; in assay [1]) was 25 µg/mL (≈ 76.6 µM) each time. Also, the MIC in the assay with Escherichia coli and against Aspergillus fumigatus was 25 µg/mL (≈ 76.6 µM) throughout.
As for `Cc1cccc(OCc2ccccc2-c2nn(CN3CCOCC3)c(=S)o2)c1`, the “inhibition zone (IZ)” value (in the assay with Talaromyces marneffei; with Staphylococcus aureus; in the assay on Pseudomonas aeruginosa; in the assay on Aspergillus flavus; with Klebsiella pneumoniae; in assay [1]) was 11 mm each time. The “inhibition zone (IZ)” value in the assay with Escherichia coli and with Aspergillus fumigatus was 11 mm in each case. Moreover, the MIC (against Talaromyces marneffei; in the assay on Staphylococcus aureus; against Pseudomonas aeruginosa; with Aspergillus flavus; against Klebsiella pneumoniae; in assay [1]) was 12.5 µg/mL (≈ 31.4 µM) throughout. Besides, the MIC in the assay with Escherichia coli and with Aspergillus fumigatus was 12.5 µg/mL (≈ 31.4 µM) in each case.
As for `Cc1cccc(CSc2nnc(-c3ccccc3COc3cccc(C)c3)o2)c1`, the “inhibition zone (IZ)” value (with Talaromyces marneffei; in the assay on Staphylococcus aureus; in the assay on Pseudomonas aeruginosa; in the assay with Aspergillus flavus; with Klebsiella pneumoniae; in assay [1]) was 11 mm each time. In addition, the “inhibition zone (IZ)” value in the assay with Escherichia coli is 11 mm; in the assay on Aspergillus fumigatus, 16 mm. Moreover, the minimum inhibitory concentration (MIC) (against Talaromyces marneffei; against Staphylococcus aureus; in the assay with Pseudomonas aeruginosa; with Aspergillus flavus; in the assay on Klebsiella pneumoniae; in assay [1]) was 12.5 µg/mL (≈ 31.1 µM) throughout. The MIC against Escherichia coli is 12.5 µg/mL (≈ 31.1 µM); against Aspergillus fumigatus, 6.25 µg/mL (≈ 15.5 µM).
`Cc1ccccc1OCc1ccccc1-c1nnc(SCc2ccc(Cl)cc2Cl)o1`: the “inhibition zone (IZ)” value with Talaromyces marneffei was found to be 16 mm; in the assay on Staphylococcus aureus, 16 mm; in the assay on Pseudomonas aeruginosa it was 16 mm; in the assay on Aspergillus flavus, 16 mm; in the assay on Klebsiella pneumoniae, 16 mm; in assay [1], 11 mm. The “inhibition zone (IZ)” value in the assay with Escherichia coli was found to be 11 mm; in the assay with Aspergillus fumigatus it was 16 mm. Also, the MIC in the assay on Talaromyces marneffei turned out to be 6.25 µg/mL (≈ 13.7 µM); against Staphylococcus aureus it was 6.25 µg/mL (≈ 13.7 µM); in the assay on Pseudomonas aeruginosa, 6.25 µg/mL (≈ 13.7 µM); in the assay on Aspergillus flavus, 6.25 µg/mL (≈ 13.7 µM); against Klebsiella pneumoniae, 6.25 µg/mL (≈ 13.7 µM); in assay [1] it was 12.5 µg/mL (≈ 27.3 µM). The minimal inhibitory concentration (MIC) against Escherichia coli was found to be 12.5 µg/mL (≈ 27.3 µM); in the assay on Aspergillus fumigatus it was 6.25 µg/mL (≈ 13.7 µM).
Take `O=C(c1cc(Cl)ccc1NCn1nc(-c2ccccc2COc2ccc(Cl)cc2)oc1=S)C(F)(F)F`: the “inhibition zone (IZ)” value (in the assay on Talaromyces marneffei; in the assay on Staphylococcus aureus; in the assay with Pseudomonas aeruginosa; in the assay with Aspergillus flavus; in the assay with Klebsiella pneumoniae; in assay [1]) was under 10 mm throughout. In addition, the “inhibition zone (IZ)” value in the assay on Escherichia coli and with Aspergillus fumigatus was under 10 mm each time. For the same compound, the MIC (against Talaromyces marneffei; with Staphylococcus aureus; against Pseudomonas aeruginosa; in the assay with Aspergillus flavus; in the assay with Klebsiella pneumoniae; in assay [1]) was 25 µg/mL (≈ 45.1 µM) in each case. Besides, the MIC with Escherichia coli and in the assay on Aspergillus fumigatus was 25 µg/mL (≈ 45.1 µM) each time.
Take `S=c1oc(-c2ccccc2COc2ccc(Cl)cc2)nn1CN1CCOCC1`: the “inhibition zone (IZ)” value (in the assay with Talaromyces marneffei; in the assay with Staphylococcus aureus; in the assay with Pseudomonas aeruginosa; in the assay with Aspergillus flavus; in the assay with Klebsiella pneumoniae; in assay [1]) was 11 mm in each case. For the same compound, the “inhibition zone (IZ)” value in the assay on Escherichia coli and in the assay on Aspergillus fumigatus was 11 mm each time. Moreover, the MIC (with Talaromyces marneffei; in the assay with Staphylococcus aureus; in the assay on Pseudomonas aeruginosa; in the assay on Aspergillus flavus; against Klebsiella pneumoniae; in assay [1]) was 12.5 µg/mL (≈ 29.9 µM) in each case. For the same compound, the MIC with Escherichia coli and against Aspergillus fumigatus was 12.5 µg/mL (≈ 29.9 µM) throughout.

Broadly, the MIC is the smallest concentration in the dilution series that meets the test's criterion for growth inhibition.

(Values after ChEMBL document CHEMBL1275272, “Synthesis, characterization and antimicrobial activity of some disubstituted 1,3,4-oxadiazoles carrying 2-(aryloxymethyl)phenyl moiety” (2010).)
